Reference: ChEMBL document CHEMBL4376814, “Novel cyclin-dependent kinase 9 (CDK9) inhibitor with suppression of cancer stemness activity against non-small-cell lung cancer” (Eur J Med Chem, 2019)
Activity calls are given as the source filed them. No cut-off for these calls is given here.

Legend:
[1] = Half life in human liver microsomes at 2 uM in presence of NADPH measured up to 1 hr by HPLC analysis; format: ADME, Microsome
Outline: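 Compound at 2 μM incubated at 37 °C with liver microsomes (1 mg/mL), 3 mM MgCl2 and 0.1 M phosphate buffer pH 7.4; 5 min preincubation, then started with 3 mM NADPH. Aliquots (n = 3) at 0, 10, 20, 30, 45, 60 min quenched with ice-cold acetonitrile, centrifuged, supernatant by HPLC. t1/2 from linear-regression kinetic constant k.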

[2] = target: Tyrosine-protein kinase Fer (Homo sapiens) (UniProt P16591); test: Inhibition of recombinant human FER (541 to end residues) at 1 uM using KKKSPGEYVNIEFG as substrate measured after 40 mins in presence of [gamma33P]ATP by scintillation counting method relative to control
[3] = target: Homeodomain-interacting protein kinase 3 (Homo sapiens) (UniProt Q9H422); test: Inhibition of recombinant human HIPK3 (161 to 562 residues) at 1 uM using myelin basic protein as substrate measured after 40 mins in presence of [gamma33P]ATP by scintillation counting method relative to control
[4] = target: Homeodomain-interacting protein kinase 4 (Homo sapiens) (UniProt Q8NE63); test: Inhibition of recombinant full-length human HIPK4 at 1 uM using RRRFRPASPLRGPPK as substrate measured after 40 mins in presence of [gamma33P]ATP by scintillation counting method relative to control
[5] = target: Serine/threonine-protein kinase 32C (Homo sapiens) (UniProt Q86UX6); test: Inhibition of recombinant full-length human STK32C at 1 uM using casein as substrate measured after 120 mins in presence of [gamma33P]ATP by scintillation counting method relative to control
[6] = tested on: Serine/threonine-protein kinase B-raf (Homo sapiens), P15056 [V600E]; test: Inhibition of recombinant human BRAF V599E mutant (416 to end residues) at 1 uM using myelin basic protein as substrate measured after 40 mins in presence of [gamma33P]ATP by scintillation counting method relative to control
Homo sapiens = species on record: Homo sapiens; test: Inhibition of recombinant human ARAF Y301D/Y302D mutant (273 to end residues) at 1 uM using myelin basic protein as substrate measured after 40 mins in presence of [gamma33P]ATP by scintillation counting method relative to control
[7] = target: Dual specificity protein kinase CLK4 (Homo sapiens) (UniProt Q9HAZ1); test: Inhibition of recombinant human CLK4 (128 to end residues) at 1 uM using YRRAAVPPSPSLSRHSSPHQS(p) EDEEE as substrate measured after 40 mins in presence of [gamma33P]ATP by scintillation counting method relative to control
Outline: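 Single-point inhibition at 1 µM was measured in the Eurofins KinaseProfiler panel. Values are the mean of two independent experiments.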

MCF7 = test: Antiproliferative activity against human MCF7 cells assessed as inhibition of cell viability after 72 hrs by CCK-8 assay; format: functional, cell-based; conditions: MCF7, 72 h
Outline: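 Cells kept at 37 °C, 5% CO2 in DMEM or RPMI-1640 with 10% FBS and 1% penicillin/streptomycin, then seeded at 3000 cells/well (adherent) or 10,000 cells/well (suspension). Exposed to a range of concentrations for 72 h. CCK-8 added for 1-4 h before reading A450. […] Three independent experiments.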

[8] = target: Proto-oncogene tyrosine-protein kinase Src (Homo sapiens) (UniProt P12931); test: Inhibition of recombinant full-length human cSRC at 1 uM using KVEKIGEGTYGVVYK as substrate measured after 40 mins in presence of [gamma33P]ATP by scintillation counting method relative to control
[9] = target: Ribosomal protein S6 kinase alpha-1 (Homo sapiens) (UniProt Q15418); test: Inhibition of recombinant full-length human Rsk1 at 1 uM using KKKNRTLSVA as substrate measured after 40 mins in presence of [gamma33P]ATP by scintillation counting method relative to control
[10] = target: Transcription initiation factor TFIID subunit 1-like (Homo sapiens) (UniProt Q8IZX4); test: Inhibition of recombinant human TAF1L (1428 to end residues) at 1 uM using RRRFRPASPLRGPPK as substrate after 120 mins in presence of [gamma33P]ATP by scintillation counting analysis relative to control
[11] = target: Cyclin-dependent kinase 2/cyclin E1 (Homo sapiens) (UniProt P24864+P24941); test: Inhibition of recombinant full-length human CDK2/cyclinE at 1 uM using Histone H1 as substrate measured after 40 mins in presence of [gamma33P]ATP by scintillation counting method relative to control; format: protein-complex assay
NCI-H1299 [12] = test: Induction of apoptosis in human H1299 cells assessed as reduction in Bcl-2 level at 0.25 to 1 uM after 24 hrs by Western blot analysis; format: functional, cell-based
Outline: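 A549 or H1299 cells exposed to the indicated concentrations for 24 h. Protein extracts then immunoblotted for apoptosis-pathway proteins (Bcl2, Bim, cleaved caspase 3).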

[13] = target: Serine/threonine-protein kinase D3 (Homo sapiens) (UniProt O94806); test: Inhibition of recombinant full-length human PKD3 at 1 uM using KKLRRTLSVA as substrate measured after 40 mins in presence of [gamma33P]ATP by scintillation counting method relative to control
NCI-H1299 [14] = test: Downregulation of OCT4 in human H1299 cells at 0.25 to 1 uM by Western blot analysis; format: functional, cell-based
[15] = target: Activated CDC42 kinase 1 (Homo sapiens) (UniProt Q07912); test: Inhibition of recombinant human ACK1 (1 to 389 residues) at 1 uM using EFPIYDFLPAKKK as substrate measured after 40 mins in presence of [gamma33P]ATP by scintillation counting method relative to control
[16] = target: Dual specificity mitogen-activated protein kinase kinase 1 (Homo sapiens) (UniProt Q02750); test: Inhibition of recombinant full-length human MEK1 at 1 uM using unactive MAPK2 as substrate measured after 40 mins in presence of [gamma33P]ATP by scintillation counting method relative to control

Ribosomal protein S6 kinase alpha-1 (Homo sapiens), sequence (Q15418 whole entry): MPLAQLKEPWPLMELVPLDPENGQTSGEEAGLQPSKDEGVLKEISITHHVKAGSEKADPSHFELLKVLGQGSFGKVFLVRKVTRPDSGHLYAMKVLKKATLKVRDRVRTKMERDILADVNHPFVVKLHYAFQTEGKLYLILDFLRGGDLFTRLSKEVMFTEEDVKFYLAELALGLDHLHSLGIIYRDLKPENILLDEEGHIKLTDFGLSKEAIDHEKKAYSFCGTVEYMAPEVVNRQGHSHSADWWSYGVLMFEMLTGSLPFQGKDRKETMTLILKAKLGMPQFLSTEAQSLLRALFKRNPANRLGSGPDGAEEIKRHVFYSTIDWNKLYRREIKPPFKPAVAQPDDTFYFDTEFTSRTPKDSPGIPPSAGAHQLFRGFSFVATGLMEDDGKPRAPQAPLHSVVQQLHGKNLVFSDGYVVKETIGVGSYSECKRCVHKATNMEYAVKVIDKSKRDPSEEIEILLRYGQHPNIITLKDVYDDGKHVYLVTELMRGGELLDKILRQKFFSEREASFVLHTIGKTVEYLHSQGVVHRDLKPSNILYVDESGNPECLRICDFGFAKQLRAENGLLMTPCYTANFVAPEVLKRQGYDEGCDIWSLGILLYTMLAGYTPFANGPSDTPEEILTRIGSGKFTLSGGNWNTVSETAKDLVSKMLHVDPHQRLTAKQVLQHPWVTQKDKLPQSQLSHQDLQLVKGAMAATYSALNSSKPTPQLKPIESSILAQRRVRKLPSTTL
Tyrosine-protein kinase Fer (Homo sapiens), sequence (P16591 whole entry, looked up, the tested form may be a part): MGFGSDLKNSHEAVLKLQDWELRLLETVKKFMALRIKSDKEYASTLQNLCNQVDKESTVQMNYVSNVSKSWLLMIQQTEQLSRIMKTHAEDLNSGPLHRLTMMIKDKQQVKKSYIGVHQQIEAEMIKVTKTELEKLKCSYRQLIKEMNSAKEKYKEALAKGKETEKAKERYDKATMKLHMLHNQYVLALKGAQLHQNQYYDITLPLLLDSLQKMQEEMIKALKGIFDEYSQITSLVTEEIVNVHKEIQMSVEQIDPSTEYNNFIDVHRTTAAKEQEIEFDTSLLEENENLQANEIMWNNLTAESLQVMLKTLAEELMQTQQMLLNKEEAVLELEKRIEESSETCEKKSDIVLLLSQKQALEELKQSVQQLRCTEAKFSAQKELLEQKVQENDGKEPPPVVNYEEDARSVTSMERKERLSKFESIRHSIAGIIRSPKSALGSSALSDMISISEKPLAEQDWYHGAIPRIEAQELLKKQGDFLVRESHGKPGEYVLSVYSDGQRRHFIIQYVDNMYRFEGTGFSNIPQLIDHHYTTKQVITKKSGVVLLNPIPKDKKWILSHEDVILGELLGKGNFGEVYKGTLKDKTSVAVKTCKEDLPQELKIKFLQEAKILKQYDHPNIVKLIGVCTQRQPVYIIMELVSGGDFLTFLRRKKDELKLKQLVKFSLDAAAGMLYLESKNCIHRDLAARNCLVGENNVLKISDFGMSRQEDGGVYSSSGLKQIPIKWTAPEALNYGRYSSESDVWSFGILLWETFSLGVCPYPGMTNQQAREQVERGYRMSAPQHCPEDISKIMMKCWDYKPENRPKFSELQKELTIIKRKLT
Serine/threonine-protein kinase D3 (Homo sapiens), sequence (O94806 whole entry): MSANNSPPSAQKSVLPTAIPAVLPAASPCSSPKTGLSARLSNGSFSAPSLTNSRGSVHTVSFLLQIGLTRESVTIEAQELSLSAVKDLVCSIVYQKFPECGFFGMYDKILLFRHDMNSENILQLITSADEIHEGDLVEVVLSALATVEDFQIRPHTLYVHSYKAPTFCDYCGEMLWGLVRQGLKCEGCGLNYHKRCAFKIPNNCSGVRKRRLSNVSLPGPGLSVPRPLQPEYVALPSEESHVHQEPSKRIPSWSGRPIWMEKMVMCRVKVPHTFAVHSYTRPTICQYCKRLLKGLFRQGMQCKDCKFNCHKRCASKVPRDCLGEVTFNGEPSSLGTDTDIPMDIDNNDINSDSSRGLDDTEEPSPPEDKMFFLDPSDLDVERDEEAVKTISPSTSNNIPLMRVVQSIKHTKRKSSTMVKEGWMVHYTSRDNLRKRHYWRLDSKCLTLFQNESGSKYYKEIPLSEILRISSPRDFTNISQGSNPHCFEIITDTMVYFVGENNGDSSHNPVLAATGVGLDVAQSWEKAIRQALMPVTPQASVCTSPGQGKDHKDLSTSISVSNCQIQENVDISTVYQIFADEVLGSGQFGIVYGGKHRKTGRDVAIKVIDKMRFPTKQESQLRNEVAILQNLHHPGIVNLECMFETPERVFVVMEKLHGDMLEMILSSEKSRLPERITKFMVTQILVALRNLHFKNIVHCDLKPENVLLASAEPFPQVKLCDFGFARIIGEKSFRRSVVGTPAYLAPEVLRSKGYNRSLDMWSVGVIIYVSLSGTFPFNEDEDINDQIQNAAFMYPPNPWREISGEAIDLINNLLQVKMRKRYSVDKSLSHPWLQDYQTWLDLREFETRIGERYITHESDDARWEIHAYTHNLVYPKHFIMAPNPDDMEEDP
Transcription initiation factor TFIID subunit 1-like (Homo sapiens), sequence (Q8IZX4 whole entry): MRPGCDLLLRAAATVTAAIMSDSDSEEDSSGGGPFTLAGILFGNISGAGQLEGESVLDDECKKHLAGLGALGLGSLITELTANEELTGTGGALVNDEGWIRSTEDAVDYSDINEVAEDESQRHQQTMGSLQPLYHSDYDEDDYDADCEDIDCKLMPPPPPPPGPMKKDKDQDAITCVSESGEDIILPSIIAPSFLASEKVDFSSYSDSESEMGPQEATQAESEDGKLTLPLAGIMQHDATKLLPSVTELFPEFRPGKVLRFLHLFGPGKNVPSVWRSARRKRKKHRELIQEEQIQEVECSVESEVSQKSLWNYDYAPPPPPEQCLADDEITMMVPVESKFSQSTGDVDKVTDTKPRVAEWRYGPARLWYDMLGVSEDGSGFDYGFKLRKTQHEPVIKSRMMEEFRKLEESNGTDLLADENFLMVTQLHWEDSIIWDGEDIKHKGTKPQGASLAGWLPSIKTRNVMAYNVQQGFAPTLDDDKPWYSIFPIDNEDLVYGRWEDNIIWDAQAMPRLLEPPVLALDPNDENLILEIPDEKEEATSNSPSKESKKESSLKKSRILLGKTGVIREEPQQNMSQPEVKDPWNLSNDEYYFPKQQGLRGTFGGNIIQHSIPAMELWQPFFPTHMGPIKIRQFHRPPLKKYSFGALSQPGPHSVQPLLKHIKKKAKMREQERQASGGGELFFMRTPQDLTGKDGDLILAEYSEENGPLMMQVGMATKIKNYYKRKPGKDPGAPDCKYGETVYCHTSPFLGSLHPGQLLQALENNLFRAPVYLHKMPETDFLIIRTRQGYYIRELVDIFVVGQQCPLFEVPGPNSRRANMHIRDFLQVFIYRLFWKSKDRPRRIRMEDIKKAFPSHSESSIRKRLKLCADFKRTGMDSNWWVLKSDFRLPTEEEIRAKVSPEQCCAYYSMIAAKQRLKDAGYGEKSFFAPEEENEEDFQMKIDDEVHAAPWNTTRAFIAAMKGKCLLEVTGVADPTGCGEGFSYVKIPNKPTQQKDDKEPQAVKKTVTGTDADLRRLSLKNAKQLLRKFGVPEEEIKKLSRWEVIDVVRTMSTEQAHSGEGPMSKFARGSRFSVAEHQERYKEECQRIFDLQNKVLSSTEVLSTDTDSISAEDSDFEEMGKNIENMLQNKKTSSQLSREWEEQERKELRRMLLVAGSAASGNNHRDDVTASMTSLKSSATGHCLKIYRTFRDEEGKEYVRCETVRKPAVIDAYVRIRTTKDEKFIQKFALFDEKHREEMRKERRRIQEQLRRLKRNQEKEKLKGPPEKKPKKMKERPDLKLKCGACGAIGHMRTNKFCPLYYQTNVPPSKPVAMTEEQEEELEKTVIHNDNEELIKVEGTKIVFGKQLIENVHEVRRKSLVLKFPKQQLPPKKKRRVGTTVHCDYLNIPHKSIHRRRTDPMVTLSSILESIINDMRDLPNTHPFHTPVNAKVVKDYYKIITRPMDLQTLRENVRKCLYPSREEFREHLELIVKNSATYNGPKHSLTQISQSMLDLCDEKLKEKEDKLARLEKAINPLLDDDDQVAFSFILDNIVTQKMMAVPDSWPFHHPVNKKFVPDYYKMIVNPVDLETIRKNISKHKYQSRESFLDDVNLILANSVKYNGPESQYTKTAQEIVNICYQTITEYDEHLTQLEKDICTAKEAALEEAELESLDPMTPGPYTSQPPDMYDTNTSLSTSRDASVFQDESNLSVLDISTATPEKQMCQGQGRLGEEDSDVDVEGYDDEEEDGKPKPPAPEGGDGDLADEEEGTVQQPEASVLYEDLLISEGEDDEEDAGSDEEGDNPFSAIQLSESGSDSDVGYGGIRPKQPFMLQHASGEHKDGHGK
Dual specificity protein kinase CLK4 (Homo sapiens), sequence (Q9HAZ1 whole entry, looked up): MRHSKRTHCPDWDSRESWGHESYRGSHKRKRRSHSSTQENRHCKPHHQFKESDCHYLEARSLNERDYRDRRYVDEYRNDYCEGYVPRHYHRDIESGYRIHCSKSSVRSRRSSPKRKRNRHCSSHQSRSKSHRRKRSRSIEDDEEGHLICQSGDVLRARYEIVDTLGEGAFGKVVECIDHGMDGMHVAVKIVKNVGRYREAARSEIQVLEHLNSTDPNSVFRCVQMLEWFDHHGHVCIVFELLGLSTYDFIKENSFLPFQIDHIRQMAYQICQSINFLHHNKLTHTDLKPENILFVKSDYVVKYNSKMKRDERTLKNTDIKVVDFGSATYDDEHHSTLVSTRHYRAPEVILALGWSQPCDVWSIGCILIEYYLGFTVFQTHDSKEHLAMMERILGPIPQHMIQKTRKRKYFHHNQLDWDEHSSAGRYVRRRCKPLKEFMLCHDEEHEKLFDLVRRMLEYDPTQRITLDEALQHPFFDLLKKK

SMILES: CN(C)C(=O)c1cc2cnc(Nc3ccc(NC(=O)CCCCCCCN=C=S)cc3)nc2n1C1CCCC1
- half-life at 2 µM [1]: 33 min
- inhibition [2]: 7%
- inhibition [3]: 26%
- inhibition [4]: 19%
- inhibition [5]: 17%
- inhibition [6]: 31%
- inhibition (Homo sapiens): -1%
- inhibition [7]: 1%
- IC50 (MCF7): 1740 nM
- inhibition [8]: 35%
- inhibition [9]: 21%
- inhibition [10]: 23%
- inhibition [11]: 75%
- Activity (NCI-H1299 [12]): Active
- inhibition [13]: 15%
- Activity (NCI-H1299 [14]): Active
- inhibition [15]: 82%
- inhibition [16]: 22%
